Published values from different studies.
Compare with care: the assays were run in different laboratories.
Effect on: cell growth or viability

| SMILES | cell line | technique | time | IC50 |
| --- | --- | --- | --- | --- |
| COc1cc(C=NNC(=O)c2cc(-c3ccccc3)n(-c3ccc(S(N)(=O)=O)cc3)n2)cc(OC)c1OC | HT-29 | fluorescence | 48 h | 26.3 µM |
| Cc1ccc(S(=O)(=O)n2cc(CN3CCN(c4ccc(C(=O)NO)cc4)CC3)c3ccccc32)cc1 | LLC-PK1 | – | 48 h | 8.82 µM |
| CCOc1ccc(C=Nn2c(-c3ccccc3)nc3ccc(Cl)cc3c2=O)cc1 | LLC-PK1 | MTT | 72 h | 136 µM |
| CC(=O)OC[C@H]1O[C@@H]([S-])[C@H](OC(C)=O)[C@@H](OC(C)=O)[C@@H]1OC(C)=O.CCP(CC)CC.[Au+] | IMR-90 | MTT | 48 h | 5.27 µM |
| NS(=O)(=O)c1ccc(-n2nc(-c3nnc(CCl)o3)cc2-c2ccccc2)cc1 | HT-29 | fluorescence | 48 h | 29.5 µM |
| O=c1c2cc(Cl)ccc2nc(-c2ccccc2)n1N=Cc1ccc(Br)cc1O | LLC-PK1 | MTT | 72 h | 34.8 µM |
| NS(=O)(=O)c1ccc(-n2nc(C(=O)NN=Cc3ccccc3O)cc2-c2ccccc2)cc1 | HT-29 | fluorescence | 48 h | 20 µM |
| COc1cccc2c1C(=O)c1c(O)c3c(c(O)c1C2=O)C[C@@](O)(C(=O)CO)C[C@@H]3O[C@H]1C[C@H](N)[C@H](O)[C@H](C)O1 | SU-DHL-4 | – | 96 h | 0.00506 µM |
| O=c1c2cc(Cl)ccc2nc(-c2ccccc2)n1N=Cc1cccc([N+](=O)[O-])c1 | LLC-PK1 | MTT | 72 h | 149 µM |
| NS(=O)(=O)c1ccc(-n2nc(C(=O)NN3C(=O)c4ccccc4C3=O)cc2-c2ccccc2)cc1 | HT-29 | fluorescence | 48 h | 48.3 µM |
| CCOc1ccc(C=Nn2c(-c3ccccc3)nc3ccc(Cl)cc3c2=O)cc1O | LLC-PK1 | MTT | 72 h | 342 µM |
| NS(=O)(=O)c1ccc(-n2nc(C(=O)NN=Cc3ccc(O)cc3)cc2-c2ccccc2)cc1 | HT-29 | fluorescence | 48 h | 19.7 µM |
| CC(C)N=c1cc2n(-c3ccc(Cl)cc3)c3ccccc3nc-2cc1Nc1ccc(Cl)cc1 | Caco-2 | MTT | 24 h | 23.3 µg/mL |
| O=c1c2cc(Cl)ccc2nc(-c2ccccc2)n1N=Cc1ccccc1Cl | LLC-PK1 | MTT | 72 h | 351 µM |
| CC(=NNC(=O)c1cc(-c2ccccc2)n(-c2ccc(S(N)(=O)=O)cc2)n1)c1ccc(C)cc1 | HT-29 | fluorescence | 48 h | 21.8 µM |
| Cc1ccc(S(=O)(=O)n2cc(CNc3ccc(C(=O)NO)cc3)c3ccccc32)cc1 | LLC-PK1 | – | 48 h | 9.99 µM |
| O=C(CCSSc1ccccc1/C=N/NC(=O)c1ccccc1)OC[C@H]1OC(O)[C@H](O)[C@@H](O)[C@@H]1O (some centres unmarked) | A2780 | MTT | – | 23 µM |
| O=c1c2cc(Cl)ccc2nc(-c2ccccc2)n1N=Cc1ccc([N+](=O)[O-])cc1 | LLC-PK1 | MTT | 72 h | 115 µM |
| O=C(NO)c1ccc(NCc2cnc3ccccc3c2)cc1 | LLC-PK1 | – | 48 h | 9.38 µM |
| C=CC(=O)N1CCC[C@@H](n2nc(-c3ccc(Oc4ccccc4)cc3)c3c(N)ncnc32)C1 | SU-DHL-4 | resazurin | 72 h | 0.454 µM |
